Assay results: ChEMBL document CHEMBL1124612, “Synthesis and structure-activity relationships of a series of anxioselective pyrazolopyridine ester and amide anxiolytic agents” (J Med Chem, 1989)
The source made the active and inactive calls. The rule behind the calls is not given here.

Assays:
[1] = test system: GABA-A receptor; anion channel; assay: Inhibition of [3H]flunitrazepam binding to GABA-A benzodiazepine receptor of rat cerebral cortex at 500 nM; type: tissue-based
In short: (§1)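 Rat cerebral cortex membranes were incubated with [3H]flunitrazepam in the presence of the test agent at a single concentration (nM), run in triplicate with under 7% variation between values. Binding is reported as % inhibition of [3H]flunitrazepam binding.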

Rattus norvegicus [2] = assay: Minimum effective dose (po) tested for its anxiolytic activity in rat using the shock-induced suppression of drinking (SSD) test.; type: functional; conditions: read-out: MED
In short: (§2)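 Rats (n = 8 per dose) were dosed orally at one or more levels and then run in the shock-induced suppression of drinking conflict test. MED is the dose producing a significant rise (p < 0.05, Student's t test) in mean shocks accepted relative to vehicle-treated controls.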

Rattus norvegicus [3] = assay: Minimum effective dose (ip) tested for its anxiolytic activity in rat using the shock-induced suppression of drinking (SSD) test; NS is No Significant activity at 25 mg/Kg; type: functional, organism-based
In short: (§3)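 Shock-induced suppression of drinking (Vogel-type conflict) in rats, with compounds given intraperitoneally at one or more dose levels, 8 rats per dose. MED is the lowest dose giving a significant increase (p < 0.05, Student's t test) in the mean number of shocks taken versus vehicle control.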

[4] = molecular target: GABA-A receptor; anion channel; assay: (§4) Inhibition of [3H]flunitrazepam binding to GABA-A benzodiazepine receptor of rat cerebral cortex; type: tissue-based
Rattus norvegicus [5] = assay: Minimum effective dose (ip) tested for its anxiolytic activity in rat using the shock-induced suppression of drinking (SSD) test.; type: functional; conditions: read-out: MED; in short: as §3
Rattus norvegicus [6] = assay: Minimum effective dose (ip) tested for its anxiolytic activity in rat using the shock-induced suppression of drinking (SSD) test; NS is No Significant activity at 50 mg/Kg; type: functional, organism-based; in short: as §3
[7] = test system: GABA-A receptor; anion channel; assay: Inhibition of [3H]flunitrazepam binding to GABA-A benzodiazepine receptor of rat cerebral cortex (Not Significant at 5000 nM); type: tissue-based; in short: as §1
[8] = molecular target: T1, GABA-A receptor; anion channel (Rattus norvegicus) (UniProt O09028+P15431+P18506+P18508+P19969+P20236+P23574+P23576+P28471+P28473+P30191+P62813+P63079+P63138+Q91ZM7+Q9ES14); assay: Displacement of [3H]flunitrazepam from GABA-A benzodiazepine receptor of rat cerebral cortex at 5000 nM; type: tissue-based; in short: as §1
[9] = molecular target: GABA-A receptor; anion channel; assay: as §4; type: tissue-based; remark: listed apart in the source
In short: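 [3H]Flunitrazepam displacement from rat cerebral cortex benzodiazepine receptors, run in triplicate with under 7% variation between values. IC50 is the concentration (nM) giving half-maximal inhibition of binding, determined from three or more concentrations.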

[10] = molecular target: T1, GABA-A receptor; anion channel (Rattus norvegicus); assay: Displacement of [3H]flunitrazepam from GABA-A benzodiazepine receptor of rat cerebral cortex at 500 nM; type: tissue-based; in short: as §1
Rattus norvegicus [11] = assay: Minimum effective dose (po) tested for its anxiolytic activity in rat using the shock-induced suppression of drinking (SSD) test; NS is No Significant activity at […]; type: functional, organism-based; in short: as §2
Rattus norvegicus [12] = assay: Minimum effective dose (ip) tested for its anxiolytic activity in rat using the shock-induced suppression of drinking (SSD) test; NS is No Significant activity at 5 mg/Kg; type: functional, organism-based; in short: as §3
Rattus norvegicus [13] = assay: Minimum effective dose (ip) tested for its anxiolytic activity in rat using the shock-induced suppression of drinking (SSD) test; NS is No Significant activity at 25 mg/KG; type: functional, organism-based; in short: as §3

Compound: CCCCCn1ncc2c(N)c(C(=O)N(CC)CCC)cnc21
- IC50 [1]: Not Active
- minimal effective dose (Rattus norvegicus [2]): 25 mg/kg

Compound: C=CCNC(=O)c1cnc2c(cnn2CCCCC)c1NCCCC
- IC50 [1]: Not Active
- NS (Rattus norvegicus [3]): inactive

Compound: CCOC(=O)c1c(C)nc2c(cnn2CC)c1NC
- MED (Rattus norvegicus [3]): inactive

Compound: CCCCCn1ncc2c(N)c(C(=O)NC(C)C)cnc21
- IC50 [4]: 414 nM
- minimal effective dose (Rattus norvegicus [5]): 25 mg/kg

Compound: C=C(C)COC(=O)c1c(C)nc2c(cnn2CCCCC)c1N
- IC50 [4]: 69 nM
- MED (Rattus norvegicus [3]): inactive

Compound: CCCCCn1ncc2c(O)c(C(=O)OCC)c(C)nc21
- IC50 [1]: Not Active
- minimal effective dose (Rattus norvegicus [6]): inactive

Compound: CCCCCn1ncc2c(N)c(C(=O)N(CC)CC)cnc21
- IC50 [1]: Not Active
- minimal effective dose (Rattus norvegicus [2]): 25 mg/kg

Compound: CCCCCn1ncc2c(N)c(C(=O)OCc3ccccc3)c(C)nc21
- IC50 [4]: 100 nM
- MED (Rattus norvegicus [3]): inactive

Compound: CCOC(=O)c1c(C)nc2c(c(C)nn2CC)c1N
- IC50 [7]: Not Active
- MED (Rattus norvegicus [3]): inactive

Compound: CCOC(=O)c1c(C)nc2c(cnn2CC)c1N
- IC50 [4]: 460 nM
- minimal effective dose (Rattus norvegicus [5]): 75 mg/kg

Compound: CCCCCCn1ncc2c(N)c(C(=O)OCC)c(C)nc21
- IC50 [4]: 320 nM
- minimal effective dose (Rattus norvegicus [5]): 50 mg/kg

Compound: C=CCN(CC=C)C(=O)c1cnc2c(cnn2CCCCC)c1N
- IC50 [1]: Not Active
- minimal effective dose (Rattus norvegicus [2]): 25 mg/kg

Compound: CCCCCn1ncc2c(N)cc(C)nc21
- inhibition [8]: 13%
- minimal effective dose (Rattus norvegicus [6]): inactive

Compound: C#CCN(CC#C)C(=O)c1cnc2c(cnn2CCCCC)c1N
- IC50 [1]: Not Active
- minimal effective dose (Rattus norvegicus [2]): 12.5 mg/kg

Compound: CCOC(=O)c1c(C)nc2c(cnn2Cc2ccccc2)c1N
- IC50 [4]: 156 nM
- MED (Rattus norvegicus [3]): inactive

Compound: C#CCCCn1ncc2c(N)c(C(=O)NCC=C)cnc21
- IC50 [9]: 9.3 nM
- minimal effective dose (Rattus norvegicus [2]): 6.3 mg/kg

Compound: CCCCCn1ncc2c(N)c(C(=O)N(C)CCC)cnc21
- IC50 [1]: Not Active
- minimal effective dose (Rattus norvegicus [2]): 6.3 mg/kg

Compound: CCCCCn1ncc2c(N)c(C(=O)OCC)c(C(C)C)nc21
- inhibition [10]: 54%
- MED (Rattus norvegicus [11]): inactive

Compound: CCCNc1c(C(=O)OCC)c(C)nc2c1cnn2CC
- IC50 [7]: Not Active
- MED (Rattus norvegicus [12]): inactive

Compound: CCOC(=O)c1c(C)nc2c(cnn2CCC(C)(C)C)c1N
- inhibition [10]: 38%
- minimal effective dose (Rattus norvegicus [6]): inactive

Compound: CCCCCn1ncc2c(N)c(C(=O)OCCCC)c(C)nc21
- IC50 [4]: 113 nM
- minimal effective dose (Rattus norvegicus [5]): 50 mg/kg

Compound: CCCCCn1ncc2c(N)c(C(=O)N3CCCC3)cnc21
- IC50 [1]: Not Active
- minimal effective dose (Rattus norvegicus [5]): 50 mg/kg

Compound: C=CCOC(=O)c1c(C)nc2c(cnn2CC=C(C)C)c1N
- IC50 [4]: 6.4 nM
- MED (Rattus norvegicus [13]): inactive

Compound: C#CCN(C)C(=O)c1cnc2c(cnn2CCCCC)c1N
- IC50 [1]: Not Active
- minimal effective dose (Rattus norvegicus [2]): 6.3 mg/kg

Compound: CCCCCn1ncc2c(N)c(C(=O)OCCC3CC3)c(C)nc21
- IC50 [4]: 51 nM
- minimal effective dose (Rattus norvegicus [5]): 50 mg/kg

Compound: CCOC(=O)c1c(C)nc2c(cnn2CC(C)CC)c1N (stereo not drawn)
- IC50 [4]: 391 nM
- minimal effective dose (Rattus norvegicus [5]): 25 mg/kg

Compound: C=CCN(C)C(=O)c1cnc2c(cnn2CCC#CC)c1N
- IC50 [1]: Not Active
- minimal effective dose (Rattus norvegicus [2]): 12.5 mg/kg
